Measured values as given in ChEMBL document CHEMBL2062417, “Biotinylated quercetin as an intrinsic photoaffinity proteomics probe for the identification of quercetin target proteins” (Bioorg Med Chem, 2011).
Calls of active or inactive are those of the source.

Legend:
[1] = target: Casein kinase II subunit alpha (Homo sapiens) (UniProt P68400); assay: Binding affinity to CK2alpha at 150 uM followed by UV irradiation for 30 mins with Wood's glass filtered medium pressure mercury arc light by SDS-PAGE based pull down assay
Casein kinase II subunit alpha (Homo sapiens), sequence (P68400 whole entry, looked up): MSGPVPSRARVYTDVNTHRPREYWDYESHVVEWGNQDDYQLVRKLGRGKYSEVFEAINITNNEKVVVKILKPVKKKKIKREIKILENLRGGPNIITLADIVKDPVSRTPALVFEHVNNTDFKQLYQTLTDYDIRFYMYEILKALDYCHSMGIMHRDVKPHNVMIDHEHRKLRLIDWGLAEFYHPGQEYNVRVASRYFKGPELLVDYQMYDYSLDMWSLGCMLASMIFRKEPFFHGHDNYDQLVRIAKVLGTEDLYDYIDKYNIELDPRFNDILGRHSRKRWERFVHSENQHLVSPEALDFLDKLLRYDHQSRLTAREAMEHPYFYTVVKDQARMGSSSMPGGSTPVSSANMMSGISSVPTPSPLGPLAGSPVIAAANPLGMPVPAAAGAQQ
Summary of the method: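 CK2 (17.5–70 nM) was mixed with 150 μM BioQ in 400 μL 10 mM PBS pH 7.2 with protease inhibitors, with or without 10 mM MgCl2 and 2 μM ATP. Samples were irradiated 30 min on ice (320–400 nm, peak 365 nm) or left unirradiated. Capture was on streptavidin agarose for 1 h, with washes in lysis buffer or 2% SDS Tris buffer, then boiling, SDS-PAGE and silver staining.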

[2] = target: T1, Splicing factor 3B subunit 3 (Homo sapiens) (UniProt Q15393); assay: Binding affinity to SF3B3 in human Jurkat cells at 150 uM followed by UV irradiation for 30 mins with Wood's glass filtered medium pressure mercury arc light prior to cell lysis measured after denaturing wash by LC-MS/MS based pull down assay
T1 sequence (whole entry): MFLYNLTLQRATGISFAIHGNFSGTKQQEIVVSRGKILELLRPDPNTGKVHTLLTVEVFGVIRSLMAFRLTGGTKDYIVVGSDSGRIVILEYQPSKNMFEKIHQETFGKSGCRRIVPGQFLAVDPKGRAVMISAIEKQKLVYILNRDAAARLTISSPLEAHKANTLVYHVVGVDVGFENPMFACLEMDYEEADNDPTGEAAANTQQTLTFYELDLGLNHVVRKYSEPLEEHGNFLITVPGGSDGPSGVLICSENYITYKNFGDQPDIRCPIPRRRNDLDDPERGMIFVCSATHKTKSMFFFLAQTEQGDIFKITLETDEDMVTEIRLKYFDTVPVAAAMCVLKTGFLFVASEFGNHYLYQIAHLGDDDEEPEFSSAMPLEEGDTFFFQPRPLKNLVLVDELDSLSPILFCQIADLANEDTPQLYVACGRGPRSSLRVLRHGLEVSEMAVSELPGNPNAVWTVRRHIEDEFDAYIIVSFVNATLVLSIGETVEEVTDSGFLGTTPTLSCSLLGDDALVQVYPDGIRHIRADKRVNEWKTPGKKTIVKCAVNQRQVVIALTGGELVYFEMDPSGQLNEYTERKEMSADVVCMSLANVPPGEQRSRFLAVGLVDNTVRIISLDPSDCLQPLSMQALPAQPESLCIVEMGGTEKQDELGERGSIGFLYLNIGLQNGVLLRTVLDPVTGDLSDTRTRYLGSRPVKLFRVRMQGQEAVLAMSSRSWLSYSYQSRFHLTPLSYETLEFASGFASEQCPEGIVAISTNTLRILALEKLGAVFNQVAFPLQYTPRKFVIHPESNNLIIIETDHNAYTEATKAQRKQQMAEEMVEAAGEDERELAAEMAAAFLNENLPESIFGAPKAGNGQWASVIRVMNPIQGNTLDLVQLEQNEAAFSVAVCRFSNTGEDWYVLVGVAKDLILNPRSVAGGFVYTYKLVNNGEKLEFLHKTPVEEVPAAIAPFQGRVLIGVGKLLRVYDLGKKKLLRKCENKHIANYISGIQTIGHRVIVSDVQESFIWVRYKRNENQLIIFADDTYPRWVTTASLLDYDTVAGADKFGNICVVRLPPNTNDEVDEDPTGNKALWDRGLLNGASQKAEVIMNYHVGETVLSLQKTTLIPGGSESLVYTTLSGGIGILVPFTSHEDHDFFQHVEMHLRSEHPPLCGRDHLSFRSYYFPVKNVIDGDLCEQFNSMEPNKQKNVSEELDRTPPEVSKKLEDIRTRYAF
Summary of the method: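 Silver-stained bands from cells irradiated before lysis were excised, destained, reduced with 10 mM DTT, alkylated with 50 mM iodoacetamide and digested with trypsin overnight. Peptides were extracted in 1% TFA/50% acetonitrile. Nano-C18 LC used a 2–50% acetonitrile gradient with 0.1% formic acid over 50 min at 260 nL/min, followed by MS/MS identification.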

[3] = target: Heat shock-related 70 kDa protein 2 (Homo sapiens) (UniProt P54652); assay: Binding affinity to HSPA2 in human Jurkat cells at 150 uM followed by UV irradiation for 30 mins with Wood's glass filtered medium pressure mercury arc light after cell lysis measured after denaturing wash by SDS-PAGE based pull down assay
Heat shock-related 70 kDa protein 2 (Homo sapiens), sequence (P54652 whole entry): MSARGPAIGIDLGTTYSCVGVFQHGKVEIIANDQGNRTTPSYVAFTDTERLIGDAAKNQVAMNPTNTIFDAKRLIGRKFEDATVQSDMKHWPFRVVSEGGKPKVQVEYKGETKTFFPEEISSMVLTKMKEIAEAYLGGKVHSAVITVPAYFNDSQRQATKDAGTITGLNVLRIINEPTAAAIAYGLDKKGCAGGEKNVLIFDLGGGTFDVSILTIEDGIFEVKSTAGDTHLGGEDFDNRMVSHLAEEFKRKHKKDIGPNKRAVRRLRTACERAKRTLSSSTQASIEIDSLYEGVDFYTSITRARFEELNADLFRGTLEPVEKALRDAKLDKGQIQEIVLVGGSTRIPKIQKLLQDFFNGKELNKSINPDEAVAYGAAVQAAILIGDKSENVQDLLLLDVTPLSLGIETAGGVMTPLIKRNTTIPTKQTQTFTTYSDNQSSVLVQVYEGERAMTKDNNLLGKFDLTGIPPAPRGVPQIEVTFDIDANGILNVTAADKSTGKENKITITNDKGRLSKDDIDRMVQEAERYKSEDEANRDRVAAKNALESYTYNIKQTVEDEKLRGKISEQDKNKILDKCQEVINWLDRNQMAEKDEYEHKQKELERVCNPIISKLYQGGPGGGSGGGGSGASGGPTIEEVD
Summary of the method: (§1)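 Jurkat cells were grown in RPMI with 10% FBS (about 15×10^6 cells) and treated 2 h with 150 μM BioQ in 3% aqueous DMSO. They were heat-shocked at 43 °C for 30 min, recovered 1 h at 37 °C, and UV-irradiated (320–400 nm, peak 365 nm, 30 min, 4 °C) before or after sonication lysis. Streptavidin-agarose capture ran 1 h. Beads were washed ≥3× with lysis buffer or 2% SDS Tris pH 7.4, boiled, run on 12% SDS-PAGE and silver-stained.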

[4] = target: ATP synthase F(1) complex subunit alpha, mitochondrial (Homo sapiens) (UniProt P25705); assay: Binding affinity to ATP5A1 in human Jurkat cells at 150 uM followed by UV irradiation for 30 mins with Wood's glass filtered medium pressure mercury arc light prior to cell lysis measured after denaturing wash by SDS-PAGE based pull down assay; summary of the method: as §1
ATP synthase F(1) complex subunit alpha, mitochondrial (Homo sapiens), sequence (P25705 whole entry, one chain of several): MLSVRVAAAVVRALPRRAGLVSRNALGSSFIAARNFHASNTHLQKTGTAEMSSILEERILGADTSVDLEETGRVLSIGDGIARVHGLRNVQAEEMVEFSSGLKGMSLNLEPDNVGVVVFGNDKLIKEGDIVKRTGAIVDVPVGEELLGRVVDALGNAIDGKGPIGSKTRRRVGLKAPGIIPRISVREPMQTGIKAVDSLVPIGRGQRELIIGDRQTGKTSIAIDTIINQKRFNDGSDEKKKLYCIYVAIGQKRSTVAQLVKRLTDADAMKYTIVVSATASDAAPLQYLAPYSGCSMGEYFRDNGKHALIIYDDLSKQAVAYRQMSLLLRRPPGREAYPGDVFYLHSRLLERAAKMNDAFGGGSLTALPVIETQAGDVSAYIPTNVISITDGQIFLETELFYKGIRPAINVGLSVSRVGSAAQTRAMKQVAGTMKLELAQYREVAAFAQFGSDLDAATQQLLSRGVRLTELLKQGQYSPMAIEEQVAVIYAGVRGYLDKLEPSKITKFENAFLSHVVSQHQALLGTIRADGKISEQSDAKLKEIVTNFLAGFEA

Measured: Activity

O=C(CCCC[C@@H]1SC[C@@H]2NC(=O)N[C@@H]21)NCCOCCOCCNC(=O)COc1cc(O)c2c(=O)c(O)c(-c3ccc(O)c(O)c3)oc2c1
active: all assays above
